Experimental data reported in ChEMBL document CHEMBL1165965, “Synthesis and structure-activity relationships of 1,2,3,4-tetrahydropyrido[2,3-b]pyrazines as potent and selective inhibitors of the anaplastic lymphoma kinase” (Bioorg Med Chem, 2010).

Tests used:
[1] = target: T1, Serine/threonine-protein kinase ICK (Homo sapiens) (UniProt Q9UPZ9); assay: Inhibition of ICK at 1 uM
T1 sequence (whole entry): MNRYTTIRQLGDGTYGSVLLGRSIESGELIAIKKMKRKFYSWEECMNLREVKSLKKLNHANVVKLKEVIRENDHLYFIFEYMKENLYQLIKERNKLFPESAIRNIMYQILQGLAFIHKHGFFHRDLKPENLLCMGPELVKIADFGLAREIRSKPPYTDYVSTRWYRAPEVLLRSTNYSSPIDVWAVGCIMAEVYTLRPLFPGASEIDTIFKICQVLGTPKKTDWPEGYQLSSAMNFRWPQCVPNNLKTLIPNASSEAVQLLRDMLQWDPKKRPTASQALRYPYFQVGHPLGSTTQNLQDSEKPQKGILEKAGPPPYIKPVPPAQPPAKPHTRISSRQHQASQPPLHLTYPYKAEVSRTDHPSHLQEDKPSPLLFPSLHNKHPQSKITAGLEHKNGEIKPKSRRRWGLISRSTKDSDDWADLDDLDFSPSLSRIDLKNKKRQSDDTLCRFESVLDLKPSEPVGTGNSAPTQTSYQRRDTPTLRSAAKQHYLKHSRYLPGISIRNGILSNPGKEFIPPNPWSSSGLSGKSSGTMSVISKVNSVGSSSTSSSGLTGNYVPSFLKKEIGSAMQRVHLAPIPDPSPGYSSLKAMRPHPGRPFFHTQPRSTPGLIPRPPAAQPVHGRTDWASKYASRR

[2] = target: T2, Serine/threonine-protein kinase LATS1 (Homo sapiens) (UniProt O95835); assay: Inhibition of LATS1 at 1 uM
T2 sequence (whole entry): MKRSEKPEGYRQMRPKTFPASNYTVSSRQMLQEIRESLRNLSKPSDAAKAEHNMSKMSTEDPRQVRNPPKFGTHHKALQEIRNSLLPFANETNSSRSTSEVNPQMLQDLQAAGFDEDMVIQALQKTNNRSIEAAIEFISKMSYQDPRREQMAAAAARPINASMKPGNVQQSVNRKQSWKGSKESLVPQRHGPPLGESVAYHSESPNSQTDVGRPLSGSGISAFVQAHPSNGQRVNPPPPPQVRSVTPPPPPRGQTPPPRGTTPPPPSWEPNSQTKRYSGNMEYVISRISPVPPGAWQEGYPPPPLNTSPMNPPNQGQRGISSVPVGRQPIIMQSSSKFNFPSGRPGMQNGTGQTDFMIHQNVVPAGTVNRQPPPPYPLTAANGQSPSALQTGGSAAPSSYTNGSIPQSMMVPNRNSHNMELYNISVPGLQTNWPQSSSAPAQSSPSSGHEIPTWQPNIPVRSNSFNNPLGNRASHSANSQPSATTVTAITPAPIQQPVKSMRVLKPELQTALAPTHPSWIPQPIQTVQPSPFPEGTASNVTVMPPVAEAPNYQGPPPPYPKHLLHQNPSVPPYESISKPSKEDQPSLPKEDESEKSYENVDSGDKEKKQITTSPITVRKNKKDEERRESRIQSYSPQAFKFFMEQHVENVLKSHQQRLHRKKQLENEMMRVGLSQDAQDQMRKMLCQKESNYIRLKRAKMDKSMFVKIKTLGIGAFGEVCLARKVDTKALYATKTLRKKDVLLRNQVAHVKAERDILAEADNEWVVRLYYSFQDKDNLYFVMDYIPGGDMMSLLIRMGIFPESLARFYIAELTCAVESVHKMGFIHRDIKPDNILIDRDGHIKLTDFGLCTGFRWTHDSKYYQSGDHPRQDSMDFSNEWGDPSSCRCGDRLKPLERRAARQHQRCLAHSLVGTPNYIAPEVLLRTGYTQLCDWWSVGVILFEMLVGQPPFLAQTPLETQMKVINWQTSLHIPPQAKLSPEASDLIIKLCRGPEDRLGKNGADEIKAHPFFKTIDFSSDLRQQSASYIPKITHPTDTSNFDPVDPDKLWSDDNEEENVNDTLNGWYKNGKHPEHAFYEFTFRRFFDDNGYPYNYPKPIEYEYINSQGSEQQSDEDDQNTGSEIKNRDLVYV

[3] = target: Mitogen-activated protein kinase kinase kinase 11 (Homo sapiens) (UniProt Q16584); assay: Inhibition of MLK3 at 1 uM
Chain of Mitogen-activated protein kinase kinase kinase 11 (Homo sapiens) (Q16584 whole entry, looked up): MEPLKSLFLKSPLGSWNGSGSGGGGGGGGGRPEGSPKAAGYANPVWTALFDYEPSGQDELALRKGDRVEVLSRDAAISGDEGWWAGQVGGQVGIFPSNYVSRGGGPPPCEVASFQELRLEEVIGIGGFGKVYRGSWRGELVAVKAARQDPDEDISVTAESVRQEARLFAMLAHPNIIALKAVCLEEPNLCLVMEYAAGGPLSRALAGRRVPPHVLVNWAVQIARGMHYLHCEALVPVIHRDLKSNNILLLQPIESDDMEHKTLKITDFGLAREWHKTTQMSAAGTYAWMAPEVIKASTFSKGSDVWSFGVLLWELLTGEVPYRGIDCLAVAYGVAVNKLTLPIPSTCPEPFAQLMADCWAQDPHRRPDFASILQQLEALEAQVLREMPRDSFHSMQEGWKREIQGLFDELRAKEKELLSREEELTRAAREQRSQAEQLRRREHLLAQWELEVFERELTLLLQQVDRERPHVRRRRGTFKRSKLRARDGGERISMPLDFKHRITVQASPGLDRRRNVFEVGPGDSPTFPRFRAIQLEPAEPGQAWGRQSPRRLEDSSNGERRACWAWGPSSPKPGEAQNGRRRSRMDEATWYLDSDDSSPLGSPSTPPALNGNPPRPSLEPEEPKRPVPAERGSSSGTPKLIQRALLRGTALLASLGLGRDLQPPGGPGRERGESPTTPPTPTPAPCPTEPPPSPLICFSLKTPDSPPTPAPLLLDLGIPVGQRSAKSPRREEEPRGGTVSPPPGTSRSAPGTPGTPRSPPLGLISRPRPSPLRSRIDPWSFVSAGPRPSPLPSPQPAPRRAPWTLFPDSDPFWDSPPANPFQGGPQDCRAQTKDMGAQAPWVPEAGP
Outline: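 Kinase-panel screen using KINOMEscan technology, with 250–400 kinases per panel. Each compound was tested at a single concentration, and inhibition of each kinase was recorded. Selectivity was summarised as S(90), the fraction of kinases inhibited by more than 90%.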

[4] = target: Serine/threonine-protein kinase NIM1 (Homo sapiens) (UniProt Q8IY84); assay: Inhibition of NIM1 at 1 uM
Chain of Serine/threonine-protein kinase NIM1 (Homo sapiens) (Q8IY84 whole entry): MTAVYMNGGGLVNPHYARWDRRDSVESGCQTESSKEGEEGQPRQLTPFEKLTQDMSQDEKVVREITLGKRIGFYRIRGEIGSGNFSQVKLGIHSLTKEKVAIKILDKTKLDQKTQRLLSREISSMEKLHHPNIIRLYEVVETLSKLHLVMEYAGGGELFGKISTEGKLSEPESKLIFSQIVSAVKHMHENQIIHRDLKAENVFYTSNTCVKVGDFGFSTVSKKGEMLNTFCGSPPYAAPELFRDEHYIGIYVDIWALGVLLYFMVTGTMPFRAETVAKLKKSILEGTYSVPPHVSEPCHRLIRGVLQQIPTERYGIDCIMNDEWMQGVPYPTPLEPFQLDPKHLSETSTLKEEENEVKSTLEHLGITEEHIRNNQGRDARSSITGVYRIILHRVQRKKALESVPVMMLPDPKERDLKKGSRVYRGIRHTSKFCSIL

[5] = target: cAMP-dependent protein kinase catalytic subunit beta (Homo sapiens) (UniProt P22694); assay: Inhibition of PKAC-beta at 1 uM
[6] = target: SRSF protein kinase 2 (Homo sapiens) (UniProt P78362); assay: Inhibition of SRPK2 at 1 uM
Chain of SRSF protein kinase 2 (Homo sapiens) (P78362 whole entry, looked up): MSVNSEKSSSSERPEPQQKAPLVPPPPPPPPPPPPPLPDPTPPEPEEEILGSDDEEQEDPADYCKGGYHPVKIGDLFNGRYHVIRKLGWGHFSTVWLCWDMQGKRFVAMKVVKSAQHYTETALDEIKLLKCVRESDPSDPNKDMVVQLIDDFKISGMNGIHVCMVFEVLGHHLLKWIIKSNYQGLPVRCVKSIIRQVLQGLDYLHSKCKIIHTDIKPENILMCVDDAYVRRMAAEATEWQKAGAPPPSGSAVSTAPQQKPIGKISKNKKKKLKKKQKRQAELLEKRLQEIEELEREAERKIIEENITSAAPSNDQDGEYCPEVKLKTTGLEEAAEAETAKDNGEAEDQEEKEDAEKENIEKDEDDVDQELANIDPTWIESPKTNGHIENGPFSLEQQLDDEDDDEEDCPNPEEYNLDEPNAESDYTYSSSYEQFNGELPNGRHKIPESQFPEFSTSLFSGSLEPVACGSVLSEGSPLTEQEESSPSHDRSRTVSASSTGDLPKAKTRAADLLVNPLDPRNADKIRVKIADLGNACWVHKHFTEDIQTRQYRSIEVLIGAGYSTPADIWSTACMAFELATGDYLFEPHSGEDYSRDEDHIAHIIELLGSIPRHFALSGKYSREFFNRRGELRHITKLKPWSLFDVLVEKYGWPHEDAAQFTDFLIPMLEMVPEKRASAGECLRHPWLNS

[7] = target: RAC-beta serine/threonine-protein kinase (Homo sapiens) (UniProt P31751); assay: Inhibition of AKT2 at 1 uM
Chain of RAC-beta serine/threonine-protein kinase (Homo sapiens) (P31751 whole entry): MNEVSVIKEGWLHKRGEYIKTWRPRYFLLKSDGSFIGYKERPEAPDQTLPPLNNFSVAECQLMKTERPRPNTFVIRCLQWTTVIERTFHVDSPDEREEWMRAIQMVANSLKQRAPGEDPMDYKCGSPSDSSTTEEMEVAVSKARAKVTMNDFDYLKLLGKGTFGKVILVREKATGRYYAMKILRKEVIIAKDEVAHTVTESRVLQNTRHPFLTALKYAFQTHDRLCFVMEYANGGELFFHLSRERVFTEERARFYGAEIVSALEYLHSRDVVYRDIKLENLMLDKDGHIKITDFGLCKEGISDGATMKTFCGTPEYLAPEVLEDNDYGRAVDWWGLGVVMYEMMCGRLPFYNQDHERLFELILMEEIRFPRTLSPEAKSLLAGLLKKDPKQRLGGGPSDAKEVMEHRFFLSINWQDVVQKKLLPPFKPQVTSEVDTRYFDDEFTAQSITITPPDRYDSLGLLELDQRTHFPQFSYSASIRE
Outline: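 Ambit KINOMEscan screen at a single concentration across a 250–400 kinase panel, recorded as percent inhibition. Selectivity was expressed as S(90), the fraction of kinases inhibited >90%.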

[8] = target: T3, NUAK family SNF1-like kinase 1 (Homo sapiens) (UniProt O60285); assay: Inhibition of ARK5 at 1 uM
T3 sequence (whole entry): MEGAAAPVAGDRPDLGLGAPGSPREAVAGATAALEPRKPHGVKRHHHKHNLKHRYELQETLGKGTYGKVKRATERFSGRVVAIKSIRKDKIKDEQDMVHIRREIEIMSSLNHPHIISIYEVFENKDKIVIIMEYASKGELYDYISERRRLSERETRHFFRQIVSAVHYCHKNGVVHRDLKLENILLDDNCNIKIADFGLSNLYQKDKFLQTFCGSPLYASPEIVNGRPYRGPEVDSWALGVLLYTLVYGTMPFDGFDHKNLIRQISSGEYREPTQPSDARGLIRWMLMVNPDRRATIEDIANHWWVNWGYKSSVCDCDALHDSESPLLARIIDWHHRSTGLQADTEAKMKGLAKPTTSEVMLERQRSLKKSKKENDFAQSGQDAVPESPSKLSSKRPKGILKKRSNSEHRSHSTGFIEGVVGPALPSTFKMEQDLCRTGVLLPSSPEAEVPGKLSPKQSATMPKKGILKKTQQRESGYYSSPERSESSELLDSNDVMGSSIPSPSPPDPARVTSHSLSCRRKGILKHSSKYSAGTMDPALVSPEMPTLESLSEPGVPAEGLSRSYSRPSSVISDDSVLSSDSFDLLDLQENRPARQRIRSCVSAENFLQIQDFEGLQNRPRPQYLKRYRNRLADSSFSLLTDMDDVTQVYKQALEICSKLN

[9] = test system: Fibroblast growth factor receptor 3 (Homo sapiens), P22607 [G697C]; assay: Inhibition of FGFR3 G697C mutant at 1 uM
Chain of Fibroblast growth factor receptor 3 (Homo sapiens), P22607 [G697C] (P22607 whole entry G697C): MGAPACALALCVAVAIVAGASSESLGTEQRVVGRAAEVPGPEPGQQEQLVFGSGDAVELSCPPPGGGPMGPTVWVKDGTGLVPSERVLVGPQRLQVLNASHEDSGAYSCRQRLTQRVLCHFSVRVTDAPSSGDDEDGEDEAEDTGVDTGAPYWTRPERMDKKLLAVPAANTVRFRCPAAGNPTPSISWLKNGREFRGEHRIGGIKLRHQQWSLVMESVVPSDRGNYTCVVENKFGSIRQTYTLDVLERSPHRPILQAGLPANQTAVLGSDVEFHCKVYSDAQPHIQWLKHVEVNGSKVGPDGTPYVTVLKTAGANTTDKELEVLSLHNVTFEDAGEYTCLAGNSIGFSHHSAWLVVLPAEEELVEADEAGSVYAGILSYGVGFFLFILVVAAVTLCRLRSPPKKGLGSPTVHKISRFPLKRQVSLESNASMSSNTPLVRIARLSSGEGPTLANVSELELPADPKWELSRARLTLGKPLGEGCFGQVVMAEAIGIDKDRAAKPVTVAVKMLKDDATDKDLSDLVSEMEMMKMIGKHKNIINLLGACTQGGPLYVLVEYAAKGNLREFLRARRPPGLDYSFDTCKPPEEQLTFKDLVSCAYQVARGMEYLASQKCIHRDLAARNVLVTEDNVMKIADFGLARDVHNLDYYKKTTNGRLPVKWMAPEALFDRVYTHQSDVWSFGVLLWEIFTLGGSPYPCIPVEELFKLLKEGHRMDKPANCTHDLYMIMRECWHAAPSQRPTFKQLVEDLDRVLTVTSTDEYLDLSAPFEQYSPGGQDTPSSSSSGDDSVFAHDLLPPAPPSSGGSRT
Outline: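 Single-concentration screen using Ambit Bioscience KINOMEscan technology across a panel of 250–400 kinases. Per-kinase inhibition from this screen was summarized as S(90), the fraction of kinases inhibited by more than 90%.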

| inhibition [1] [%] | inhibition [2] [%] | inhibition [3] [%] | inhibition [4] [%] | inhibition [5] [%] | inhibition [6] [%] | inhibition [7] [%] | inhibition [8] [%] | inhibition [9] [%] | SMILES |
| --- | --- | --- | --- | --- | --- | --- | --- | --- | --- |
| < 50 | < 50 | < 50 | < 50 | < 50 | < 50 | < 50 | 92 | < 50 | CN1CCN(c2ccc(-c3cnc4c(c3)N(Cc3cc(Cl)ccc3C(F)(F)F)CCN4)cn2)CC1 |
| – | – | < 50 | – | < 50 | – | < 50 | – | < 50 | O=C(c1ccc(-c2cnc3c(c2)N(Cc2cc(Cl)ccc2C(F)(F)F)CCN3)cc1)N1CCCCC1 |
| < 50 | < 50 | < 50 | < 50 | < 50 | < 50 | < 50 | 88 | < 50 | FC(F)(F)c1ccc(Cl)cc1CN1CCNc2ncc(-c3ccnc(N4CCNCC4)c3)cc21 |
| < 50 | < 50 | < 50 | < 50 | < 50 | < 50 | < 50 | 90 | < 50 | CC(=O)N1CCN(c2cc(-c3cnc4c(c3)N(Cc3cc(Cl)ccc3C(F)(F)F)CCN4)ccn2)CC1 |

More lines, now with the values behind:

| SMILES | inhibition [1] [%] | inhibition [2] [%] | inhibition [3] [%] | inhibition [4] [%] | inhibition [5] [%] | inhibition [6] [%] | inhibition [7] [%] | inhibition [8] [%] | inhibition [9] [%] |
| --- | --- | --- | --- | --- | --- | --- | --- | --- | --- |
| CN1CCN(c2ccc(-c3cnc4c(c3)N(Cc3cc(Cl)ccc3Cl)CCN4)cn2)CC1 | < 50 | < 50 | < 50 | < 50 | < 50 | < 50 | < 50 | 94 | < 50 |
| COC1CCN(C(=O)c2ccc(-c3cnc4c(c3)N(Cc3cc(Cl)ccc3C(F)(F)F)CCN4)cc2)CC1 | – | – | < 50 | – | < 50 | – | < 50 | – | < 50 |
| O=C(O)c1ccc(-c2cnc3c(c2)N(Cc2cc(Cl)ccc2C(F)(F)F)CCN3)cc1 | – | – | < 50 | – | < 50 | – | < 50 | – | < 50 |
| O=C(c1ccc(-c2cnc3c(c2)N(Cc2cc(Cl)ccc2C(F)(F)F)CCN3)cc1)N1CCC(N2CCCC2)CC1 | – | – | < 50 | – | < 50 | – | < 50 | – | < 50 |
| CN1CCN(c2ccc(-c3cnc4c(c3)N(Cc3c(F)ccc(F)c3Cl)CCN4)cn2)CC1 | < 50 | < 50 | < 50 | < 50 | < 50 | < 50 | < 50 | 92 | < 50 |
| CN1CCN(c2ccc(-c3cnc4c(c3)N(Cc3cc(F)ccc3F)CCN4)cn2)CC1 | < 50 | < 50 | < 50 | < 50 | < 50 | < 50 | < 50 | 96 | < 50 |
